Data reported in ChEMBL document CHEMBL2380302, “Synthesis of 3-O-propargylated betulinic acid and its 1,2,3-triazoles as potential apoptotic agents” (Eur J Med Chem, 2013).
Calls of active or inactive are those of the source. The rule behind the calls is not given here.

Assays:
HL-60 [1] = assay: Induction of apoptosis in human HL60 cells assessed as DNA ladder formation at 5 uM after 6 hrs by DNA agarose gel electrophoresis; type: functional, cell-based
Summary of the method: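 HL-60 cells (2 × 10⁶/well/2 mL) were treated at 5 µM for 6 h, then pelleted and washed in PBS. DNA was extracted with phenol:chloroform:isoamyl alcohol and ethanol-precipitated. It was run on 1% agarose in TAE at 80 V for 1.5 h.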

SF-295 = assay: Cytotoxicity against human SF295 cells at 20 uM after 48 hrs by SRB assay; type: functional; conditions: SF-295, 48 h, read-out: GI
Summary of the method: (§1)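 Cells grown in RPMI-1640/MEM with 10% FCS and penicillin/streptomycin at 37 °C in 5% CO2. They adhered overnight in 96-well plates and were exposed to compound for 48 h. Cells were then fixed with ice-cold 50% TCA for 60 min and stained with 0.4% SRB in 1% acetic acid for 30 min. Dye was solubilised in 10 mM Tris base and OD read at 570 nm (reference 620 nm).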

HCT-15 [2] = assay: Cytotoxicity against human HCT15 cells at 20 uM after 48 hrs by SRB assay; type: functional; conditions: HCT-15, 48 h, read-out: GI; summary of the method: as §1
A549 = assay: Cytotoxicity against human A549 cells at 20 uM after 48 hrs by SRB assay; type: functional; conditions: A549, 48 h, read-out: GI; summary of the method: as §1
PC-3 = assay: Cytotoxicity against human PC3 cells at 20 uM after 48 hrs by SRB assay; type: functional; conditions: PC-3, 48 h, read-out: GI; summary of the method: as §1
DU-145 = assay: Cytotoxicity against human DU145 cells at 20 uM after 48 hrs by SRB assay; type: functional; conditions: DU-145, 48 h, read-out: GI; summary of the method: as §1
THP-1 = assay: Cytotoxicity against human THP1 cells at 20 uM after 48 hrs by SRB assay; type: functional; conditions: THP-1, 48 h, read-out: GI; summary of the method: as §1
HL-60 [3] = assay: Cytotoxicity against human HL60 cells at 20 uM after 48 hrs by SRB assay; type: functional; conditions: HL-60, 48 h, read-out: GI
Summary of the method: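 HL-60 suspension cells in RPMI-1640/MEM with 10% FCS at 37 °C in 5% CO2 were plated in 96 wells and exposed to compound for 48 h. Cells were fixed with 80% TCA and pelleted at 1500 rpm for 15 min. Staining used 0.4% SRB in 1% acetic acid for 30 min; dye was dissolved in 10 mM Tris base and OD read at 570/620 nm.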

HCT-15 [4] = assay: Cytotoxicity against human HCT15 cells at 1 uM after 48 hrs by SRB assay; type: functional; conditions: HCT-15, 48 h, read-out: GI
HEp-2 = assay: Cytotoxicity against human Hep2 cells at 1 uM after 48 hrs by SRB assay; type: functional; conditions: HEp-2, 48 h, read-out: GI

Q: For `CC[C@@]1(O)C(=O)OCc2c1cc1n(c2=O)Cc2cc3ccccc3nc2-1`, which Activity (HL-60 [1]) is on record?
A: The Activity was “Active”.

Q: What does the source list for `O=c1[nH]cc(F)c(=O)[nH]1` [FLUOROURACIL]?
A: inhibition of growth at 20 µM (SF-295): 73%; inhibition of growth at 20 µM (HCT-15 [2]): 72%; inhibition of growth at 20 µM (A549): 75%; inhibition of growth at 20 µM (PC-3): 64%; inhibition of growth at 20 µM (DU-145): 72%; inhibition of growth at 20 µM (THP-1): 83%; inhibition of growth at 20 µM (HL-60 [3]): 89%

Q: For `CO[C@@]12[C@H](COC(N)=O)C3=C(C(=O)C(C)=C(N)C3=O)N1C[C@@H]1N[C@@H]12` [MITOMYCIN], which inhibition of growth at 1 µM (HCT-15 [4]) is on record?
A: The inhibition of growth at 1 µM was 76%.

Q: What about the inhibition of growth at 1 µM (HEp-2) of the same molecule?
A: The inhibition of growth at 1 µM was 68%.
